This is an account of results in ChEMBL document CHEMBL4513216, “Probing the Open Global Health Chemical Diversity Library for Multistage-Active Starting Points for Next-Generation Antimalarials” (ACS Infect Dis, 2020).

The data set can be described thus: Toxicity liver stage against HepG2, at 10uM. Type of data set: cell-based. Also noted: test concentration 10 uM, cell line HepG2-A16-CD81EGFP. Particulars: human, HepG2-A16-CD81EGFP cells; read-out: INHIBITION
The method in brief:
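Uninfected HepG2-A16-CD81EGFP cells, 3 × 10^3 per well, 1536-well, plated on prespotted compound at 10 μM final, parasite-free screening media added to match infected plates; puromycin 10 μM positive, DMSO 0.5% negative; run in parallel with 48 h PbLuc assay at 37 °C, 5% CO2; viability by CellTiter-Glo luminescence, normalized to controls.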

As for `O=C(NC[C@@H]1C[C@@H]2CN(C(=O)CO)C[C@H]2O1)c1ccsc1`, the cytotoxicity at 10 µM was -96.5%. As to `Cc1nn(C)c(C)c1-c1c(-c2ccccc2)ncn1[C@H](CO)C(=O)O`, the cytotoxicity at 10 µM is -2.34%.

Consider `N#Cc1ccc(N2CCCC(CO)(CCOc3ccccc3)C2)nc1` (configuration not stated), for which the cytotoxicity at 10 µM is 17.4%. `Cc1ccoc1C(=O)N1CC[C@H]2O[C@@H](C)C[C@H]2C1`: the cytotoxicity at 10 µM was -4.93%. With `Cc1cnn(CCNCC(=O)NC(c2ccccc2)c2ccccc2)c1`, the cytotoxicity at 10 µM is -5.73%.

On to `c1csc(CCNC2CCc3ncnn3C2)c1` (configuration not stated), for which the cytotoxicity at 10 µM was 17.3%. As for `CS(=O)(=O)NCC1CCCN(C(=O)c2ccc3c(c2)CCC3)C1` (configuration not stated), the cytotoxicity at 10 µM was -5.52%. On to `CCN1CCc2[nH]cnc2C12CCN(C(=O)CCc1cccs1)CC2`, for which the cytotoxicity at 10 µM was found to be 0.688%. For `NC(=O)C(NC1CCN(CC2CCCCC2)CC1)c1ccc(F)cc1` (configuration not stated), the cytotoxicity at 10 µM was -5.14%. Regarding `CN(Cc1ccco1)C1COC2(CCN(Cc3nccs3)CC2)C1` (configuration not stated), the cytotoxicity at 10 µM was 2.93%. On to `Cc1nc(CNC2CCc3ncnn3C2)oc1C` (configuration not stated), for which the cytotoxicity at 10 µM is -3.86%. Consider `CCCNC(c1ccc(F)cc1)c1cccnc1` (configuration not stated), for which the cytotoxicity at 10 µM was 3.41%. On to `c1c2c(nn1CC1CC1)C(CNC1CCOCC1)OCC2` (configuration not stated), for which the cytotoxicity at 10 µM is 7.43%. On to `COC(=O)c1cccn1C1CCN(CCN2C(=O)CCC2=O)CC1`, for which the cytotoxicity at 10 µM is 0.207%.

As for `O=C(c1cnc(C2CC2)nc1)N1CCCC(c2nccs2)C1` (configuration not stated), the cytotoxicity at 10 µM amounted to 4.53%. For `CNC(=O)c1sccc1N(C)S(=O)(=O)c1ccc(Cl)cc1`, the cytotoxicity at 10 µM stood at 14.7%. Regarding `Cc1ncsc1CN(C)C(=O)CC1CCOc2ccccc21` (configuration not stated), the cytotoxicity at 10 µM was 20.2%. `Cc1ccc(C2CSCCN2C(=O)c2cccnc2)cc1` (configuration not stated): the cytotoxicity at 10 µM is -4.11%. As for `CC(C)CCN(C)Cc1nc2c(cnn2C)c(=O)[nH]1`, the cytotoxicity at 10 µM is -11.2%. With `Cc1ccc(C2COCCN2C(=O)c2ccc(F)c(F)c2)o1` (configuration not stated), the cytotoxicity at 10 µM was 4.96%. In the case of `Cc1cc(N2C[C@H](NC(=O)C3(C#N)CCOCC3)[C@@H](C(C)C)C2)ccn1`, the cytotoxicity at 10 µM was -4.1%. In the case of `c1cnc(N2CCOCC3(CCCN(c4nncs4)C3)C2)cn1` (configuration not stated), the cytotoxicity at 10 µM was found to be 3.92%.

`Cc1nc2c(c(N(C)CC3Cc4ccccc4CN3C)n1)CCNCC2` (configuration not stated): the cytotoxicity at 10 µM is -29%. In the case of `COc1cccc(COCC(=O)N2CCCC(c3ccn[nH]3)C2)c1` (configuration not stated), the cytotoxicity at 10 µM is -20.9%.

For the compound `N#Cc1ccc(F)c(CSCCN2CCOCC2)c1`, the cytotoxicity at 10 µM is -5.71%.

Consider `C1CCC(CNC2CCCN(Cc3noc(C4CC4)n3)C2)C1` (configuration not stated), for which the cytotoxicity at 10 µM was -2.34%. For `N[C@@H]1c2ccccc2C2(CCN(C(=O)c3ccc(CO)o3)CC2)[C@H]1O` the value was 3.92%; for `CC(C)N1C(=O)CC(NC(=O)c2cc(Cl)sc2Cl)C1=O` (configuration not stated), -2.27%. For `CC1(C(=O)NCc2cccnc2Oc2ccc(F)c(F)c2)CCCNC1` (configuration not stated), the cytotoxicity at 10 µM was -0.37%. To `Cn1cc(C(=O)NC2CCN(C(=O)NCC3CCSCC3)CC2)cn1` belongs 4.02%; to `CC1(C)CC1(C(=O)N1CC(c2cccnc2)C1)c1ccc(F)cc1` (configuration not stated), -9.41%; to `O=C(Cn1cccn1)Nc1ccc(N2CCOCC2)cc1`, -2.51%. For `O=C(NCc1ccccc1CO)C1COc2ccccc21` (configuration not stated), the cytotoxicity at 10 µM is 12.3%. On to `CCc1ncc2c(n1)CN(Cc1nnc(C(C)C)o1)CC2`, for which the cytotoxicity at 10 µM is -4.54%. For `Cc1nccn1CCN(C)C(=O)C1CCCN(C2CCOCC2)C1` (configuration not stated) the value was 0.417%; for `CCOc1ccc(C(=O)N(CCOC)Cc2c(C)nn(CC)c2C)o1`, -2.99%; for `CN(C)C(=O)[C@H]1C[C@H]2CN(S(=O)(=O)c3ccccc3)C[C@@H]1O2`, -83.1%. To `CC(C)CN1CCCC12CCN(c1nncs1)C2` (configuration not stated) belongs 1.81%. On to `c1cnc(N2CCOC3(CCN(CC4CCOC4)CC3)C2)nc1` (configuration not stated), for which the cytotoxicity at 10 µM was -0.777%.

With `O=C(NCCCN1CCN(c2ncccn2)CC1)Nc1ccccn1`, the cytotoxicity at 10 µM was -7.48%. `Cc1cc(C(N)=O)c(N2C[C@@H](C)[C@@](C)(O)C2)nc1C`: the cytotoxicity at 10 µM is -9.14%. Consider `CCn1c(CN(C)C)nnc1C1CCN(Cc2ccc(Cl)cc2)CC1`, for which the cytotoxicity at 10 µM came to 1.77%. For `COC(=O)CNC(=O)CCCn1cnc2ccccc2c1=O` the value was -7.48%; for `CNC(=O)C1Cn2ccnc2C2(CCN(Cc3cccs3)CC2)O1` (configuration not stated), -70.6%; for `CO[C@@H]1CO[C@@]2(CCN(C(=O)COc3ccccc3C)C2)C1`, 9.95%.

As to `CN(C)C(=O)CC1CC2(CCN(CC3CC3)CC2)Oc2ccccc21` (configuration not stated), the cytotoxicity at 10 µM is -3.51%. On to `O=C1[C@H]2CN(S(=O)(=O)C3CC3)C[C@H]2CN1Cc1cccnc1`, for which the cytotoxicity at 10 µM is -0.0545%. On to `N#Cc1cccc(CN2CCN(C(=O)C3CCC3)[C@@H]3CS(=O)(=O)C[C@@H]32)c1`, for which the cytotoxicity at 10 µM was -3.49%.

With `CCC1CN(CC(=O)NCc2ccco2)CCO1` (configuration not stated), the cytotoxicity at 10 µM was -7.66%. For `COCCSCC(=O)NCc1ccnc(N(C)C)c1` the value was 9.88%; for `CN1N=C(C(=O)N2CCCC(CCc3c(F)cccc3F)C2)CCC1=O` (configuration not stated), -7.41%; for `Cc1cc(NC(=O)NCC2CCOC2)no1` (configuration not stated), 4.43%. In the case of `CN1CC2(COCCN(C(=O)c3ccco3)C2)OCC1=O` (configuration not stated), the cytotoxicity at 10 µM is 2.33%. For `CCOCc1nc2c(c(NCCNC(C)=O)n1)CCN(C(C)=O)CC2`, the cytotoxicity at 10 µM is 9.93%.

As to `Cc1nc(-c2cccc(C(=O)O)c2)cc(C2CCCN(C(C)C)C2)n1` (configuration not stated), the cytotoxicity at 10 µM is -7.44%. On to `Nc1cc(N2CCCC2c2cnccn2)ncn1` (configuration not stated), for which the cytotoxicity at 10 µM was found to be 0.153%. For `Cc1nnc2n1CC(CNCc1nc(-c3ccsc3)no1)CC2` (configuration not stated) the value was -4.68%. In the case of `CC(C)COC(=O)N1CCCN(C(C)c2nnc(CC(C)C)o2)CC1` (configuration not stated), the cytotoxicity at 10 µM was 8.69%. For `COC(=O)c1cccc(-c2nc(CC3CCN(C)CC3)no2)c1` the value was -1.6%; for `CN(C)c1ncccc1CNC(=O)NCc1ccc(Cl)s1`, 9.21%; for `C=C(C)CNC(=O)C1CCCN(C2CCN(C(C)C)CC2)C1` (configuration not stated), -0.454%. As for `CCOc1ccc(Cl)c(C(=O)NCCc2ncc[nH]2)n1`, the cytotoxicity at 10 µM is -11.2%. As to `O=C(Cn1ccnc1)N1C[C@@H]2CC[C@H](Oc3ccccc3Cl)[C@@H]2C1`, the cytotoxicity at 10 µM is 11.9%. For `CC(C)N1CCC(CC(=O)N(C)CC(=O)c2ccc(O)cc2)CC1`, the cytotoxicity at 10 µM stood at 5.21%. For the compound `O=C(NC1CC(=O)N(Cc2cccc(F)c2)C1)c1ccncc1` (configuration not stated), the cytotoxicity at 10 µM was -7.41%.

For `Cc1nnc2n1CCN(C(C)c1nnc(-c3cccs3)o1)C2` (configuration not stated), the cytotoxicity at 10 µM was -11.2%. On to `O=C(NCc1cn2c(n1)CN(Cc1ccncc1)CC2)C1CCC1`, for which the cytotoxicity at 10 µM came to 6.76%.

Regarding `Cc1n[nH]c2c1C(c1ccsc1)SCC(=O)N2` (configuration not stated), the cytotoxicity at 10 µM was 4.21%. For the compound `COCCCNC(=O)CN(C)C(C)c1nc(C(C)C)no1` (configuration not stated), the cytotoxicity at 10 µM stood at 8.24%.

On to `COc1ccc2c(c1)CC(NCc1cccc(CO)c1)CC2` (configuration not stated), for which the cytotoxicity at 10 µM was -51.8%. Take `O=S(=O)(C1CC1)N1CCC2(COCc3cnc(-c4cccnc4)nc32)C1` (configuration not stated): the cytotoxicity at 10 µM is -115%. Turning to `CS(=O)(=O)N1CCC(Cc2cnc(Br)cn2)C1` (configuration not stated), the cytotoxicity at 10 µM was determined as 14.5%.

Take `Cc1ccc(CN2CCC3(CCC(C(=O)N(C)C)O3)CC2)o1` (configuration not stated): the cytotoxicity at 10 µM is -2.63%. Consider `CCc1nccn1C1CCCN(C(=O)c2ccc3nnc(C)n3c2)C1` (configuration not stated), for which the cytotoxicity at 10 µM was -8.95%.

As to `CCN1C(=O)C2(CCOCC2)c2cc(NC(=O)COC)ccc21`, the cytotoxicity at 10 µM was -0.82%. In the case of `O=C(NCc1ccco1)N1CCOC(c2ccccc2Cl)C1` (configuration not stated), the cytotoxicity at 10 µM was -1.91%. As to `CN(Cc1ccccc1F)C(=O)Cn1cc(NC(=O)C(C)(C)C)cn1`, the cytotoxicity at 10 µM came out at 5.23%. As to `Cc1ccc(CNCCCNS(C)(=O)=O)c(Br)c1`, the cytotoxicity at 10 µM came out at 3.36%. To `CC(C)(O)CCc1ccc(C(=O)N2Cc3cnn(CCO)c3C2)cc1` belongs 2.69%. As to `C[C@@H]1CN(Cc2nc(Cc3ccccc3F)no2)C[C@H](C)O1`, the cytotoxicity at 10 µM was 6.74%. In the case of `CNc1nc(CNC(=O)Nc2ccccc2OC(C)C)cs1`, the cytotoxicity at 10 µM is -12.1%. Turning to `CC(C)NC(=O)CN1CCN(CC2CCOc3ccccc3C2)CC1` (configuration not stated), the cytotoxicity at 10 µM was -1.72%. Turning to `CC(=O)NCCCC(=O)N1CCC(Sc2cccc(C)c2)CC1`, the cytotoxicity at 10 µM came to 2.06%. Consider `Cc1n[nH]c(C)c1C1CCCN1C(=O)NC(C)(C)C` (configuration not stated), for which the cytotoxicity at 10 µM was -4.27%. Regarding `CCOc1ncccc1NC(=O)N1CCN(c2ccc(O)cc2)CC1`, the cytotoxicity at 10 µM was -9.92%.

Regarding `CS(=O)(=O)N[C@@H]1CCN(Cc2cccnc2)[C@H]1Cc1cccnc1`, the cytotoxicity at 10 µM was -70.2%. In the case of `Cc1nc(-c2nnc[nH]2)sc1C(=O)N1CCCC1CC(C)(C)C` (configuration not stated), the cytotoxicity at 10 µM was 12.1%. To `COCCNC(=O)[C@@]12CCO[C@@H]1CCN(Cc1scnc1C)C2` belongs -10.6%; to `CCN1C(=O)CCC12CCC(NC(=O)c1ccncc1F)CC2` (configuration not stated), 0.758%; to `Cc1noc(C(C)N2CCN(c3ncnc4sccc34)CC2)n1` (configuration not stated), 8.38%.

Consider `O[C@H]1CCCC[C@@H]1N1CCN(CCCc2ccc3c(c2)OCO3)CC1`, for which the cytotoxicity at 10 µM was -3.69%.

Take `CCN(CC(=O)Nc1cc(Cl)ccc1C)C(=O)c1cnccn1`: the cytotoxicity at 10 µM is -0.12%. For `O=C(c1ccoc1)N1CC[C@@H](N2CCOCC2)[C@@H]1Cc1ccccc1`, the cytotoxicity at 10 µM is -82%. On to `CCOc1ncccc1NC(=O)NC1CCN(C(=O)C2CC2)CC1`, for which the cytotoxicity at 10 µM is -13.6%. For the compound `CC(C)C(C)N1Cc2cccc(NCC(=O)N(C)C)c2C1` (configuration not stated), the cytotoxicity at 10 µM came out at 8%.

As to `CC(Cc1c(F)cccc1F)NC(=O)NCc1ncnn1C` (configuration not stated), the cytotoxicity at 10 µM amounted to 12.9%. For the compound `COC(=O)[C@H](C)NC(=O)c1cnc(Cc2ccc(F)cc2)s1`, the cytotoxicity at 10 µM was -10.9%.
